Data taken from ChEMBL document CHEMBL3593224, “Design, synthesis and biological evaluation of a novel series of peripheral-selective noradrenaline reuptake inhibitor” (Bioorg Med Chem, 2015).
pIC50: −log10 of the molar value. The source made the active and inactive calls. The rule behind the calls is not given here.

How the values were obtained:
[1] = target: Sodium-dependent noradrenaline transporter (Homo sapiens, UniProt P23975); assay: Inhibition of human NET expressed in CHOK1 cells incubated for 45 mins by [3H]-norepinephrine uptake assay; type: cell-based, CHO-K1
Chain of Sodium-dependent noradrenaline transporter (P23975 whole entry): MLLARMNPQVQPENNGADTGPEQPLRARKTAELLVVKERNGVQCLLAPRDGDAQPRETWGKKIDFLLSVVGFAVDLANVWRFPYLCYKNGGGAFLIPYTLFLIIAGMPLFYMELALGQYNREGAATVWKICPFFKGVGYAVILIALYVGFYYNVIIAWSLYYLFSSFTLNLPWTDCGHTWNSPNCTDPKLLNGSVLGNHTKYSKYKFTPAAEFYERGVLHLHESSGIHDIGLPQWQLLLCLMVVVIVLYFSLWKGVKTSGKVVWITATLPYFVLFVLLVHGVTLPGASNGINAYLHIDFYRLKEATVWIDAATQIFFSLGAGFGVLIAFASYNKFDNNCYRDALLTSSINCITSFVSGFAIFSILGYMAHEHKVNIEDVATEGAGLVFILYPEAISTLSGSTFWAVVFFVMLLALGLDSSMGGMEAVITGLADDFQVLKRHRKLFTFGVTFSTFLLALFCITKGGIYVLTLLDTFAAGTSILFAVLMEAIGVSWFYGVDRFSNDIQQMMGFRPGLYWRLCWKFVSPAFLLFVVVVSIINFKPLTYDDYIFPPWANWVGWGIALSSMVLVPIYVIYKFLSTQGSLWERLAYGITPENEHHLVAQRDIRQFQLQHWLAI
Procedure, shortened: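 Human NET stably expressed in CHO cells (Ham/F12, 10% FBS), seeded 3 × 10^5 cells/mL, overnight culture. In HEPES-buffered salt/glucose buffer with 0.5% BSA, compound then [3H]-norepinephrine (diluted to 200 nM before addition) added; uptake 45 min, two PBS washes, scintillation counting. 10 µM desipramine taken as 100% inhibition; IC50 and 95% confidence interval from n=2.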

Homo sapiens [2] = species: Homo sapiens; assay: Selectivity index, ratio of IC50 for human SERT to IC50 for human NET
Procedure, shortened: (§1)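 Ratio of IC50s from two [3H]-uptake assays in CHO cells (SERT or human NET expressing), seeded overnight in HEPES-buffered saline with glucose and 0.5% BSA. Radioligand added from 200 nM dilutions. SERT: [3H]-5-hydroxytryptamine, 20 min. NET: [3H]-norepinephrine, 45 min. Washed, scintillation counted; IC50 with 95% CI, n=2.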

[3] = target: Sodium-dependent serotonin transporter (Homo sapiens, UniProt P31645); assay: Inhibition of human SERT expressed in CHOK1 cells incubated for 20 mins by [3H]-5-hydroxytryptamine uptake assay; type: cell-based, CHO-K1
Chain of Sodium-dependent serotonin transporter (P31645 whole entry): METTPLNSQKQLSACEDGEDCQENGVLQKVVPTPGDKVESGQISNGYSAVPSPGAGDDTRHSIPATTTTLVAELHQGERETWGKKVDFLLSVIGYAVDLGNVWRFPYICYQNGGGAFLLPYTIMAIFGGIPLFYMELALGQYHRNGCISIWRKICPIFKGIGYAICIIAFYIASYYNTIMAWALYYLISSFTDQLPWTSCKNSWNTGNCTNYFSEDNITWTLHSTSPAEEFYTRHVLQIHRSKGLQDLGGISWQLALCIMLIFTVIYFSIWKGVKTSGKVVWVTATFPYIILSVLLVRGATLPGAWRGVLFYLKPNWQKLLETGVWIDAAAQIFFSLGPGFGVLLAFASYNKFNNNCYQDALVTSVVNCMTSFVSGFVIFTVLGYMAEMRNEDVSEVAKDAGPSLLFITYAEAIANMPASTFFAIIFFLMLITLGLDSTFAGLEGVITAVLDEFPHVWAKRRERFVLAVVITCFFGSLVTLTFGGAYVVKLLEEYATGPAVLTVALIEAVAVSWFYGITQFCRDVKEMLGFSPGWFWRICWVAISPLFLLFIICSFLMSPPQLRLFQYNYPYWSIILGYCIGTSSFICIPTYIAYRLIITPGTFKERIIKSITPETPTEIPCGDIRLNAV
Procedure, shortened: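 CHO cells stably expressing human SERT, cultured in Ham/F12 plus 10% FBS, plated 3 × 10^5 cells/mL overnight. Buffer: 126 mM NaCl, 10 mM HEPES, glucose, 0.5% BSA; compound added at 10× then diluted, followed by [3H]-5-HT (200 nM stock). After 20 min, buffer removed, cells washed twice with PBS, radioactivity counted; IC50 and 95% CI from two experiments.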

CYP2D6 = CYP2D6 (Homo sapiens, UniProt P10635); assay: Inhibition of CYP2D6 (unknown origin) at 10 uM; type: ADME
Chain of CYP2D6 (P10635 whole entry): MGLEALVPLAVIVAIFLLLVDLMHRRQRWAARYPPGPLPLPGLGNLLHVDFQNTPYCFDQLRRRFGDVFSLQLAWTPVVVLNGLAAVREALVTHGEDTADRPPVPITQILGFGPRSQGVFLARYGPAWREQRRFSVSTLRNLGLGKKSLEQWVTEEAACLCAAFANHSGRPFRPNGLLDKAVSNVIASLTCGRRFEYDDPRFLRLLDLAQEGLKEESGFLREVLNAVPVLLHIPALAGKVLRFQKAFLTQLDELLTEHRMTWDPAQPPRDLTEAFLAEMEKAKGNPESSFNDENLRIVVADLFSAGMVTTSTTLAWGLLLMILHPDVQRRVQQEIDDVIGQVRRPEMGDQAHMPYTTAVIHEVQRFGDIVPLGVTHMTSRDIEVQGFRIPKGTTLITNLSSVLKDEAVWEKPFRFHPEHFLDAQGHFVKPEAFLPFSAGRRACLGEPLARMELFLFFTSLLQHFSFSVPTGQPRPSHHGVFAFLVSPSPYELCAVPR

Homo sapiens [4] = species: Homo sapiens; assay: Selectivity index, ratio of IC50 for human DAT to IC50 for human NET
Procedure, shortened: as §1, with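 “stably expressing human DAT” for “(SERT”, “NET,” for “human NET expressing),”, “DAT: [3H]-dopamine plus cold dopamine (10 µM dilution), 60” for “SERT: [3H]-5-hydroxytryptamine, 20”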

[5] = target: Sodium-dependent dopamine transporter (Homo sapiens, UniProt Q01959); assay: Inhibition of human DAT expressed in CHOK1 cells incubated for 60 mins by [3H]-dopamine uptake assay; type: cell-based, CHO-K1
Chain of Sodium-dependent dopamine transporter (Q01959 whole entry): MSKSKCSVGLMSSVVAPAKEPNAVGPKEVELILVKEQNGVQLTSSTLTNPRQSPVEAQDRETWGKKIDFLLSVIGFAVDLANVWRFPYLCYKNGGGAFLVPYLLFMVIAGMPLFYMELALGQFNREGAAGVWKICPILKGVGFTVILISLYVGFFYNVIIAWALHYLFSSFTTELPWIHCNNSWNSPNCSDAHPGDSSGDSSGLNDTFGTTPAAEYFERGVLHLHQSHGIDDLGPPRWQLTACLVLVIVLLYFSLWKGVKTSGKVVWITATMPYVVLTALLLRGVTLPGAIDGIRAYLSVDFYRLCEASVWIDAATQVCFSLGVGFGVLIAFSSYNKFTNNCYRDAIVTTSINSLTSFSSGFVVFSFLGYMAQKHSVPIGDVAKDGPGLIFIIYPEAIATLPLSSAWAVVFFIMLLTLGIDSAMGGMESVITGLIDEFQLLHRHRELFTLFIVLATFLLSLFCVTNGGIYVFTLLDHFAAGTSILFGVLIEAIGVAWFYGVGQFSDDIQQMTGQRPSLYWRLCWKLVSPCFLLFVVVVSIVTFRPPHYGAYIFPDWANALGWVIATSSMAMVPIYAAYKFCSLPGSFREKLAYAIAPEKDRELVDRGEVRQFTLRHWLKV
Procedure, shortened: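 CHO cells stably expressing human DAT, grown in Ham/F12 with 10% FBS, seeded 3 × 10^5 cells/mL and cultured overnight. Compound added in buffer (NaCl, KCl, KH2PO4, MgSO4, 10 mM HEPES, CaCl2, glucose, 0.5% BSA), then [3H]-dopamine (200 nM stock, with 10 µM cold dopamine stock); 60 min uptake, PBS wash, scintillation count. 100 µM nomifensine as 100% inhibition; IC50 with 95% CI, n=2.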

Rattus norvegicus [6] = assay: In-vivo occupancy at NET in Sprague-Dawley rat brain cortex at 3 mg/kg, iv by [3H]-nisoxetine […] assay; type: functional
Procedure, shortened: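 Female Sprague-Dawley rats under urethane anaesthesia (i.p.) got compound i.v. The left cortex was removed 20 min later and homogenised in Tris-Cl pH 7.5/NaCl/KCl buffer. Membranes at 4 mg/mL protein were incubated 1 h at room temperature with [3H]-nisoxetine (25 nmol/L solution), with desipramine for nonspecific binding. Filtered on GF/B; occupancy taken against vehicle specific binding (100%).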

Rattus norvegicus [7] = assay: Increase in urethral resistance in rat assessed as increase in leak point pressure at 1 to 10 mg/kg, sc measured 30 mins post dose by Evans blue dye based assay; type: functional, organism-based; details: Urethra
Rattus norvegicus [8] = assay: Increase in urethral resistance in rat assessed as increase in leak point pressure at 0.3 to 3 mg/kg, iv measured 30 mins post dose by Evans blue dye based assay; type: functional, organism-based; details: Urethra
hERG (KCNH2) = hERG (KCNH2) (Homo sapiens, UniProt Q12809); assay: Inhibition of human ERG at 10 uM
Chain of hERG (KCNH2) (Q12809 whole entry): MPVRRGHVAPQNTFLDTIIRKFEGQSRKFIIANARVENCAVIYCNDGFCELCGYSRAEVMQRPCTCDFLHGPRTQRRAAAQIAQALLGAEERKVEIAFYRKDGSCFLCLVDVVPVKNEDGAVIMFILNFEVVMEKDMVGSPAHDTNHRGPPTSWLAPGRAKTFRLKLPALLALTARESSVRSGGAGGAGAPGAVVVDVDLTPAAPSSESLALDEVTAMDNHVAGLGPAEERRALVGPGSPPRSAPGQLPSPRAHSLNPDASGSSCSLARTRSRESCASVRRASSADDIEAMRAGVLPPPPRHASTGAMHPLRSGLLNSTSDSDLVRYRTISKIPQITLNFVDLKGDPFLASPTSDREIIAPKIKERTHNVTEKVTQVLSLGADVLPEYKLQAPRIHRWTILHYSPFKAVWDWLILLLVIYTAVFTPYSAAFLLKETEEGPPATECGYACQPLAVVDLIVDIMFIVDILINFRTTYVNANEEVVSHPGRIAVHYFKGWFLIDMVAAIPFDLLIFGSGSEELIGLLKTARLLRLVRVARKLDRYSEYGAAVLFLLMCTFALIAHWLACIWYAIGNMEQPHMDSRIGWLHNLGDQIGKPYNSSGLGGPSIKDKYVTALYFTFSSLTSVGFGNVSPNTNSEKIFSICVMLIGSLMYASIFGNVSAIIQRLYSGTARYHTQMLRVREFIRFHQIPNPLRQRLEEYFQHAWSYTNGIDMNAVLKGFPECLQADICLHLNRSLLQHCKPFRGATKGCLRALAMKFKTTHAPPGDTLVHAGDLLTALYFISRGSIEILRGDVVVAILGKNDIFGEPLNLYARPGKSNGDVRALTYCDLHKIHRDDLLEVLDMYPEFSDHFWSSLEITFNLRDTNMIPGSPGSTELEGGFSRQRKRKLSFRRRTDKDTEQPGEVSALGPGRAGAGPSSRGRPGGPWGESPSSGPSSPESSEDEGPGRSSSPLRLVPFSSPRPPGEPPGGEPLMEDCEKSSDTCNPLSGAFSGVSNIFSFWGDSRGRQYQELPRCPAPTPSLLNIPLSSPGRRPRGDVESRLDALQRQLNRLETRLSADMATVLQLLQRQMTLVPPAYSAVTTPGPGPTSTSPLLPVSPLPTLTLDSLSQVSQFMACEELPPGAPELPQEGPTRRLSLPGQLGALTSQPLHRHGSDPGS

Row | Compound | pIC50 [1] | Ratio IC50 (Homo sapiens [2]) | pIC50 [3] | inhibition at 10 µM (CYP2D6) [%] | Ratio IC50 (Homo sapiens [4]) | pIC50 [5] | Occ (Rattus norvegicus [6]) [%] | Activity (Rattus norvegicus [7]) | Activity (Rattus norvegicus [8]) | inhibition at 10 µM (hERG (KCNH2)) [%]
1 | OC[C@@H]1CNCCO[C@@H]1c1ccc(Cl)c(Cl)c1 | 8.07 | 1.3 | 7.96 | 58 | > 120 | < 6.00 | – | – | – | –
2 | OCC1(c2ccc(Cl)c(Cl)c2)CCNCCO1 (racemic) | 7.77 | 12 | 6.70 | 19 | > 590 | < 5.00 | – | – | – | –
3 | OCC1(c2ccc(Cl)c(Cl)c2)CCCNCC1 (racemic) | 8.68 | 17 | 7.46 | 44 | > 480 | < 6.00 | – | – | – | –
4 | Cl.OC[C@@H]1CNCCO[C@H]1c1ccc(Cl)c(Cl)c1 | 8.70 | 50 | 7.01 | 34 | 1800 | 5.51 | 68 | – | – | –
5 | CNC(=O)[C@@H]1CNCCO[C@H]1c1ccc(Cl)c(Cl)c1 | 7.92 | > 83 | < 6.00 | – | > 83 | < 6.00 | – | – | – | –
6 | NC(=O)[C@@H]1CNCCO[C@H]1c1ccc(Cl)c(Cl)c1 | 7.28 | 15 | 6.11 | – | > 190 | < 5.00 | – | – | – | –
7 | OC[C@H]1CNCCO[C@H]1c1ccc(Cl)c(Cl)c1 | 8.22 | 20 | 6.92 | 47 | > 170 | < 6.00 | – | – | – | –
8 | OC[C@H]1CNCCO[C@@H]1c1ccc(Cl)c(Cl)c1 | 8.24 | 6.1 | 7.44 | 45 | 230 | 5.85 | – | – | – | –
9 | OC[C@@]1(c2ccc(Cl)c(Cl)c2)CCNCCO1 | 8.25 | 35 | 6.70 | 23 | > 1800 | < 5.00 | – | – | – | –
10 | CC(=O)NCC[C@@H]1CNCCO[C@H]1c1ccc(Cl)c(Cl)c1 | 8.24 | 35 | 6.70 | – | > 170 | < 6.00 | – | – | – | –
11 | CC(=O)NC[C@@H]1CNCCO[C@H]1c1ccc(Cl)c(F)c1.Cl | 8.64 | > 440 | < 6.00 | – | > 440 | < 6.00 | -2.8 | – | – | –
12 | CC(=O)NC[C@@H]1CNCCO[C@H]1c1ccc(Cl)c(C)c1 | 8.48 | 150 | 6.32 | – | > 300 | < 6.00 | – | – | – | –
13 | CCOc1ccccc1O[C@@H](c1ccccc1)[C@@H]1CNCCO1 | – | – | – | – | – | – | – | Active | – | –
14 | CC(=O)NC[C@@H]1CNCCO[C@H]1c1ccc(Cl)c(Cl)c1.O=C(O)/C=C/C(=O)O | 9.48 | 450 | 6.82 | – | 4400 | 5.82 | -14 | – | Dose-dependent effect | 15
15 | CC(=O)NC[C@@H]1CNCCO[C@H]1c1ccc(F)c(Cl)c1.O=C(O)/C=C/C(=O)O | 7.89 | > 76 | < 6.00 | – | > 76 | < 6.00 | 1.7 | – | – | –
16 | CC(=O)NC[C@@H]1CNCCO[C@H]1c1ccc(C)c(Cl)c1 | 8.47 | 200 | 6.17 | – | > 300 | < 6.00 | – | – | – | –
17 | CN(C)C(=O)[C@@H]1CNCCO[C@H]1c1ccc(Cl)c(Cl)c1.Cl | 9.11 | 460 | 6.46 | – | 91 | 7.15 | 68 | – | – | –
18 | OC[C@]1(c2ccc(Cl)c(Cl)c2)CCNCCO1 | 6.15 | 0.47 | 6.48 | 21 | > 14 | < 5.00 | – | – | – | –
